Results published in ChEMBL document CHEMBL1914430, “Synthesis of some new 1,3,5-trisubstituted pyrazolines bearing benzene sulfonamide as anticancer and anti-inflammatory agents” (Bioorg Med Chem Lett, 2011).

What was measured:
Rattus norvegicus [1] = test: Antiinflammatory activity in Wistar rat assessed as inhibition of carrageenan-induced hind paw edema at 20 mg/kg, po administered 30 mins before carrageenan challenge measured after 5 hrs by plethysmometer; format: functional
How it was run: (§1)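 Wistar rats of either sex, 150–175 g, fasted 16 h, n = 6 per group. Compound given orally at 20 mg/kg as a suspension in 1% CMC in water (10 mL/kg); controls got vehicle only. After 30 min, 0.1 mL of 1% carrageenan in saline was injected subplantar into the left hind paw. Paw volume was measured by plethysmometer at 0, 3 and 5 h. Inhibition = (1 − Vt/Vc) × 100, reported as mean ± SEM.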

Rattus norvegicus [2] = test: Antiinflammatory activity in Wistar rat assessed as inhibition of carrageenan-induced hind paw edema at 20 mg/kg, po administered 30 mins before carrageenan challenge measured after 3 hrs by plethysmometer; format: functional; how it was run: as §1

Row | Structure (SMILES) | inhibition in vivo at 20 mg/kg (Rattus norvegicus [1]) | inhibition in vivo at 20 mg/kg (Rattus norvegicus [2])
1 | Cc1cc(O)c(C2=NN(c3ccc(S(N)(=O)=O)cc3)C(c3ccc(Cl)cc3)C2)cc1Cl (stereo not drawn) | 71.4% | 65.8%
2 | COc1cc(C)c(Cl)cc1C1=NN(c2ccc(S(N)(=O)=O)cc2)C(c2ccccc2)C1 (stereo not drawn) | 59.5% | 55.3%
3 | Cc1ccc(-c2cc(C(F)(F)F)nn2-c2ccc(S(N)(=O)=O)cc2)cc1 [CELECOXIB] | 85.7% | 82.6%
4 | Cc1cc(O)c(C2=NN(c3ccc(S(N)(=O)=O)cc3)C(c3ccccc3)C2)cc1Cl (stereo not drawn) | 60.3% | 47.4%
